Bioassay records from PubChem.
FLuc inh counter: firefly luciferase enzyme inhibitors, primary screen, artefact control for luciferase-based inhibitor screens, biochemical, luminescence, ATPLite; hit rate 1.5% among 200,000; Luciferin 4-monooxygenase (Photinus pyralis), P08659; inhibition, % at 10 µM; 10 min;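 active means inhibition above about 50% when tested at 10 µM, limit read from the data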
Target sequence (P08659 whole entry, looked up): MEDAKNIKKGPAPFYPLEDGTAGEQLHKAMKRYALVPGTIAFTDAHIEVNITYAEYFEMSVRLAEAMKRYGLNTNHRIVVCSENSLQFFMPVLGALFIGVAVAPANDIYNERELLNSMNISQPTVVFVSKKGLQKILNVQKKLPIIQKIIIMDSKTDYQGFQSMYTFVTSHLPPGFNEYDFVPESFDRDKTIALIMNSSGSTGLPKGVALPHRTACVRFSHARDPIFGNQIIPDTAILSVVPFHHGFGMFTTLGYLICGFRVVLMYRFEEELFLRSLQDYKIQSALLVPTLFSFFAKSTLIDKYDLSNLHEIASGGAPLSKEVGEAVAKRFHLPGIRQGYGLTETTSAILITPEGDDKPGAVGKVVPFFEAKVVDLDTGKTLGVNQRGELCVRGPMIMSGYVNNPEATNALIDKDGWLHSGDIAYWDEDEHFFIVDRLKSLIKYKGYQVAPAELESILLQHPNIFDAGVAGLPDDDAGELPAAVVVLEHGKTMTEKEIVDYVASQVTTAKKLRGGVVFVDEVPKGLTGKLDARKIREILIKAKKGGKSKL
APP 5'UTR act: activators of APP 5'UTR luciferase reporter, primary screen, SH-SY5Y cells. AID 1276, 2008. activation, % at 2 µM. SH-SY5Y APP 5'UTR luciferase reporter, luminescence; zero percent = DMSO vehicle wells. hit rate 1% among 190,000;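 active means activation above a set limit, based on mean plus 3 SD of controls, cut at about 140% in these data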
STAT1 act: STAT1 signaling activators, primary screen, cell-based, HTS, luciferase reporter. NIH 3T3 STAT1-luciferase reporter, IFN-gamma, luminescence; 100% = IFN-gamma alone, no compound. activation (% of control), % at 5.5 µM. hit rate 2.6% among 200,000;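 active means activation above the screen-wide mean activation plus 3 SD, cut at about 130% in these data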;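 further: raw ratio to IFN-gamma control signal so 100% means no change and 0% no light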
Rad51 HR inh: human RAD51 strand exchange inhibitors, primary screen, biochemical, fluorescence. hRad51 DNA strand exchange, fluorescence dequenching. inhibition, % at 10 µM. hit rate 0.085% among 200,000. AID 1385, 2008;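 active means inhibition above 40% at the single screening dose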;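 further: 0% = DMSO control wells and 100% = blanks with heterologous ssDNA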
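Test system – preformed human Rad51 ssDNA filaments · Reagent – Donor/quencher-labelled 47-bp dsDNA substrate · Incubation – 37 °C 15-min filament assembly, 30-min compound preincubation, 15-min exchange · Signal – FRET fluorescence dequenching, excitation 485 nm, emission 520 nm · Read-out – percent inhibition from fluorescence, normalised to plate control and blank means · Benchmarks – plate control and blank wells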
FLuc act counter: FLuc activators, initial screening, artefact control for FLuc-dependent activation tests, biochemical, ATPlite luminescence; ATPlite luciferase biochemical, 10 min; 0 = ATP-free wells, 1 = DMSO control; 200,000 tested, under 10 active; activation factor at 10 µM;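 active means luciferase activation factor, scaled between plate controls, of at least 2 with compound at 10 µM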
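System: Luciferase/luciferin detection reagent, cell-free biochemical luciferase assay | Medium: PBS buffer for ATP | Dosing: Test compounds dosed from 2 mM stocks in 100% DMSO | Timing: 10 min at ambient temperature | Signal: Luminescence measurement of luciferase light output | Evaluation: Luciferase activation, seen as luminescence increase over controls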
NF-kB neuron act: activators of NF-kB expression in neurons, primary screen, cell-based, HTS. human neuronal cells, NF-kB reporter expression; hits give high values. fold change at 12.5 µM. hit rate 1.6% among 190,000. AID 1239, 2008; in the data active means fold change above about 3.3
Active calls of the source: *; i = inactive; · = no result given. Only some compounds are listed: those with a hit (about 3.9% of all), similar ones and a draw of the others.

SMILES | FLuc inh counter | APP 5'UTR act | STAT1 act | Rad51 HR inh | FLuc act counter | NF-kB neuron act
COC(=O)Cc1c(C)nc2nc(-c3ccccc3)[nH]n2c1=O | 5.9 | -6.5 | 102.9 | 2.1 | 0.9 | 1.18
Cc1ccc(/C=N/NC(=O)c2ccccn2)o1 | 19.9 | 14.8 | 130.4* | 11.8 | 0.8 | 1.91
CCCCc1c(O)nc(SCC(=O)c2ccccc2)n(-c2ccccc2OC)c1=O | · | · | · | 9.6 | · | ·
Cc1ccc(Cl)c(OC(=O)c2nn(C(C)C)c(=O)c3ccccc23)c1 | 0.5 | 14.8 | 100.5 | -10.2 | 1 | 1.03
N/C(=N\OC(=O)Cc1ccc(Cl)cc1)c1ccncc1 | -0.8 | -3.1 | 96.6 | 2.0 | 1 | 1.17
Cc1ccc(NC(=S)N/N=C/c2c(C)nn(-c3ccccc3)c2N2CCCC2)cc1 | 0.5 | 7.0 | 92.5 | 2.2 | 1 | 1.02
Cc1cc(Cl)ccc1OCCCC(=O)NO | -2.9 | 19.1 | 88.0 | 0.0 | 1 | 3.87*
Brc1ccc(COc2ncnc3ccccc23)cc1 | -6.0 | -14.2 | 103.4 | 0.3 | 1.1 | 1.74
O=C(O)/C=C1\NC(=O)c2ccccc21 | -0.7 | 5.5 | 92.8 | 9.1 | 1 | 1.29
Cc1nc2sc(-c3ccccc3)cc2c(=O)n1/N=C/N(C)C | 21.2 | 102.7 | 147.2* | · | 0.8 | 2.44
COc1ccc(-n2c(C)nc(N)c2C(=O)c2ccccc2)cc1 | · | · | · | 7.7 | · | ·
O=c1c(-c2nn[nH]n2)coc2ccc(Cl)cc12 | -4.1 | -1.1 | 97.5 | 13.7 | 1 | 0.87
Cc1cccc(C)c1NC(=O)CCn1cnc2ccccc2c1=O | -3.9 | -1.6 | 97.8 | -12.1 | 1 | 1.08
COc1cc(C(=O)O)nc2ccc([N+](=O)[O-])cc12 | -4.4 | 0.5 | 103.4 | 20.6 | 1 | 1.34
CCCn1cc(NC(=O)c2cc(-c3ccccc3)on2)cn1 | 4.8 | 0.2 | 129.7* | -4.0 | 1 | 3.63*
Cc1ccnc2nc(C(=O)OCC(=O)c3c[nH]c4ccccc34)nn12 | · | · | · | -9.9 | · | ·
O=S(=O)(Cc1cc(-c2ccccc2Cl)no1)c1ccccc1 | 10.6 | 67.9 | 132.0* | -1.5 | 0.9 | 0.98
Nc1nnc(-c2ccc(Cl)c(Cl)c2)s1 | 1.8 | 1.2 | 118.8 | 9.3 | 1 | 1.52
O=C(Nc1cnn(C23CC4CC(CC(C4)C2)C3)c1)c1cc(-c2ccccc2)on1 | -6.1 | -15.8 | 106.0 | · | 1.1 | 1.04
COc1ccc(NC(=O)N2CCc3ccccc32)cc1 | 84.9* | 176.3* | 124.5 | -2.1 | 0.2 | 10.5*
CCOC(=O)c1c(C)[nH]c(C(=O)COC(=O)c2[nH]c(C)c(C(C)=O)c2C)c1C | -8.4 | 13.8 | 80.6 | 6.6 | 1.1 | 0.83
Cc1c(C(=O)Nc2ccc(Cl)cn2)oc2ccccc12 | -0.7 | -1.5 | 106.1 | 4.0 | 1 | 1.98
COc1ccc2[nH]c(-c3ccc(C)cc3)cc(=O)c2c1 | 93.4* | 109.1 | 124.2 | 6.4 | 0.1 | 4.18*
N#Cc1c(SCc2nc3ccccc3[nH]2)nc2c(c1C(F)(F)F)CCC2 | · | 5.2 | 116.7 | · | · | ·
CC(=O)Oc1ccc(Oc2ccc(-c3noc(C)n3)cc2)cc1 | 0.1 | 25.2 | 111.9 | -3.0 | 1 | 5.65*
SMILES | FLuc inh counter | APP 5'UTR act | STAT1 act | Rad51 HR inh | FLuc act counter | NF-kB neuron act
O=C(Nc1nc2ccccc2[nH]1)C1CCCC1 | 38.9 | 88.6 | 136.3* | -3.8 | 0.6 | 0.93
Cc1cccc(/C(N)=N/OC(=O)COc2ccc(Cl)cc2)c1 | 6.5 | 8.6 | 114.8 | 5.1 | 0.9 | 1.44
Cc1ccc(C2/C(=C(\O)c3ccc4c(c3)OCCO4)C(=O)C(=O)N2CCCN(C)C)o1 (centres undefined) | 0.4 | 16.1 | 105.3 | 94.0* | 1 | 1.51
CCCC(=O)NC(=S)Nc1ccc(NC(=O)C(C)C)c(OC)c1 | -4.7 | -2.1 | 87.7 | -2.4 | 1 | 1.03
N/C(=N/OC(=O)c1cccc([N+](=O)[O-])c1)c1cccc([N+](=O)[O-])c1 | -0.7 | 5.0 | 110.3 | -2.9 | 1 | 1.38
COc1ccc2[nH]c3c(=O)n4c(nc3c2c1)SCCC4 | 7.2 | 12.7 | 66.0 | · | 0.9 | 1.1
Cc1ccc2sc(=O)[nH]c2c1 | · | · | · | -0.7 | · | ·
CN(C)c1ccc(C(=O)/C=C/c2ccccc2)cc1 | 78.0* | 139.8* | 138.4* | -7.4 | 0.2 | 4.9*
Cc1cc(N)n(-c2cc(C)c3ccccc3n2)n1 | 83.6* | 137.0* | 112.0 | 0.7 | 0.2 | 4.53*
C=CC#CC[N+]1(CC#Cc2ccccc2)CCOCC1 | -0.7 | -5.0 | 88.4 | 63.9* | 1 | 0.95
Cc1nn(C)cc1/C=N/NC(=S)Nc1ccccc1 | 44.0 | 58.8 | 117.9 | 4.1 | 0.6 | 3.39*
Cc1ccc(NC(=O)OC(C)CNC(=O)Oc2cccc(C)c2)cc1 (centres undefined) | 4.7 | 44.5 | 139.5* | 4.7 | 1 | 1.69
CC(=O)N1C(C(=O)O)CSC1c1ccc(C)cc1 (centres undefined) | -1.3 | 9.6 | · | -1.7 | 1 | 4.19*
CCOC(=O)N1CCN(c2nc(C(F)(F)F)nc3c(C)cc(C)cc23)CC1 | -8.7 | 0.4 | 104.1 | -2.5 | 1.1 | 1.04
COc1cc(/C=N/NC(=O)C(N)=O)ccc1OCC(=O)N1C(C)CCCC1C (centres undefined) | -9.3 | -0.5 | 100.9 | · | 1.1 | 0.85
O=C(/C=C/c1ccccc1Cl)Nc1cccc(O)c1 | 84.5* | 191.0* | 68.8 | -6.8 | 0.2 | 12*
Clc1ccc(-c2cc(COc3ccccc3)on2)cc1 | 4.1 | 41.5 | 132.5* | -0.6 | 1 | 1.91
Nc1c(-c2cccc(Cl)c2)cnn1-c1cccc(C(F)(F)F)c1 | 1.1 | 22.6 | 107.3 | 2.1 | 1 | 1.01
Cc1ccc2[nH]c(SCC(=O)N3CCOCC3)nc2c1C | -3.5 | 23.2 | 122.2 | -0.9 | 1 | 2.26
CCn1ccnc1CN1CCN(CCC(C)C)C(CCO)C1 (centres undefined) | -7.9 | -20.7 | 100.7 | -48.2 | 1.1 | 1.15
CCOCC(=O)Nc1nc2ccc(S(C)(=O)=O)cc2s1 | 0.2 | -8.4 | 121.7 | 3.5 | 1 | 1.42
CC(C)Cc1cc(C(=O)NCc2ccco2)no1 | 10.5 | 22.1 | 130.1* | -3.7 | 0.9 | 2.02
COC(=O)Cc1ccc(NC(=O)c2ccc(C(C)(C)C)cc2)cc1 | 60.3* | -84.0 | 58.4 | 1.0 | 0.4 | 0.54
Cc1ccc2nc(/C(C#N)=C\c3ccc(N4CCOCC4)o3)[nH]c2c1 | 62.4* | 120.9 | 145.3* | i | 0.4 | 2.53
COc1ccccc1NC(=O)COc1ccccc1C(=O)c1cnn(-c2ccccc2)c1 | 8.6 | 53.7 | 108.8 | 1.3 | 0.9 | 1.52
COc1ccc(CCc2nnc(CCC(=O)NCCc3ncccc3C)o2)cc1 | 0.3 | -1.9 | 109.2 | 11.2 | 1 | 1.44
Cc1nnc2n(c1=O)N=C(c1ccc(Cl)cc1)CS2 | -5.4 | 112.1 | 132.4* | 4.4 | 1.1 | 2.93
CC(C)(C)NC(=O)C[n+]1ccc(C(N)=O)cc1 | -3.1 | 5.8 | 92.0 | 13.1 | 1 | 6.24*
